Reference: ChEMBL document CHEMBL4765234 (J Med Chem, 2016)
Calls of active or inactive are those of the source. No cut-off for these calls is given here.

Experiments:
[1] = molecular target: T1, Free fatty acid receptor 1 (Homo sapiens, UniProt O14842); test: Displacement of [3H]-TAK-875 from human recombinant full-length GPR40 expressed in human HEK293 cell membrane incubated for 2 hrs by solid scintillation counting method; assay type: cell membranes
[2] = molecular target: T1, Free fatty acid receptor 1; test: Agonist activity at human recombinant full length GPR40 overexpressed in human HEK293 cells assessed as increase in intracellular calcium level measured over 3 mins by calcium 4 dye based FLIPR assay; assay type: functional, cell-based
Summary of the method: (§1)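 HEK293 cells overexpressing hGPR40 (25K/well) were cultured overnight in DMEM/F12 with 0.2% FBS and geneticin. Compound was tested at 40 μM–0.1 nM final (20-point, 1% DMSO), and FLIPR fluorescence was read over 3 min.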

[3] = molecular target: T1, Free fatty acid receptor 1; test: Agonist activity at human recombinant full length GPR40 overexpressed in human HEK293 cells assessed as increase in intracellular calcium level measured over 3 mins by calcium 4 dye based FLIPR assay relative to 100 uM linoleic acid; assay type: functional, cell-based; conditions: filed as agonist; summary of the method: as §1
[4] = molecular target: T1, Free fatty acid receptor 1; test: Agonist activity at human recombinant full-length Prolink-tagged GPR40 fused with EA-tagged beta-arrestin expressed in human HEK293 cells assessed as induction of beta-arrestin recruitment measured after 90 mins by beta-galactosidase based PathHunter assay; assay type: cell-based
Summary of the method: (§2)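 PathHunter β-gal complementation. Cells were incubated overnight at 5000/well in medium with 1% heat-inactivated FBS. Compound was added as a 20-point 2-fold series from a top final of 100 μM (1% DMSO) for 90 min at 37 °C, followed by detection reagents and chemiluminescence read after 1 h at rt.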

[5] = molecular target: T1, Free fatty acid receptor 1; test: Agonist activity at human recombinant full-length Prolink-tagged GPR40 fused with EA-tagged beta-arrestin expressed in human HEK293 cells assessed as induction of beta-arrestin recruitment measured after 90 mins by beta-galactosidase based PathHunter assay relative to control; assay type: cell-based; conditions: filed as agonist; summary of the method: as §2
[6] = molecular target: Free fatty acid receptor 1 (Mus musculus, UniProt Q76JU9); test: Agonist activity at Prolink-tagged mouse GPR40 fused with EA-tagged beta-arrestin expressed in human U2OS cells assessed as induction of beta-arrestin recruitment measured after 90 mins by beta-galactosidase based PathHunter assay; assay type: cell-based; summary of the method: as §2
Sequence of Free fatty acid receptor 1 (Mus musculus, UniProt Q76JU9) (Q76JU9 whole entry, the tested form may be a part): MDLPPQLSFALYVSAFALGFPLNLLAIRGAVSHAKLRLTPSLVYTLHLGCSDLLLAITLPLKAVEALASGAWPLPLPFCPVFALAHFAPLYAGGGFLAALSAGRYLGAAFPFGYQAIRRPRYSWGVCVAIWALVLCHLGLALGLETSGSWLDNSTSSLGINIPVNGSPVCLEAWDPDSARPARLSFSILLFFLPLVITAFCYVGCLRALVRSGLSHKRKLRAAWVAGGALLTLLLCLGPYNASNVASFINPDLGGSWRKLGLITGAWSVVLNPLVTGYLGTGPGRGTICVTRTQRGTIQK

[7] = molecular target: Free fatty acid receptor 1 (Mus musculus) (UniProt Q76JU9); test: Agonist activity at Prolink-tagged mouse GPR40 fused with EA-tagged beta-arrestin expressed in human U2OS cells assessed as induction of beta-arrestin recruitment measured after 90 mins by beta-galactosidase based PathHunter assay relative to control; assay type: cell-based; conditions: filed as agonist; summary of the method: as §2
Sequence of Free fatty acid receptor 1 (Mus musculus) (Q76JU9 whole entry, the tested form may be a part): as above

[8] = molecular target: Free fatty acid receptor 1 (Rattus norvegicus, UniProt Q8K3T4); test: Agonist activity at Prolink-tagged rat GPR40 fused with EA-tagged beta-arrestin expressed in human U2OS cells assessed as induction of beta-arrestin recruitment measured after 90 mins by beta-galactosidase based PathHunter assay; assay type: cell-based; summary of the method: as §2
Sequence of Free fatty acid receptor 1 (Rattus norvegicus, UniProt Q8K3T4) (Q8K3T4 whole entry, the tested form may be a part): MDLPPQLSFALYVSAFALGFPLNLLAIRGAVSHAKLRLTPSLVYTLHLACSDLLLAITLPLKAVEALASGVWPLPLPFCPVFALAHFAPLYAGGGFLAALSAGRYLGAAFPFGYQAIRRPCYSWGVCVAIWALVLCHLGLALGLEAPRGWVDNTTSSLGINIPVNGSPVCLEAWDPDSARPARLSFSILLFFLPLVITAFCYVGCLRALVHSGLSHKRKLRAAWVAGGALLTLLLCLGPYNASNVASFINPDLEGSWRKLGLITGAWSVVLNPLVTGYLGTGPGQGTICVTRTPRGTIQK

[9] = molecular target: Free fatty acid receptor 1 (Rattus norvegicus) (UniProt Q8K3T4); test: Agonist activity at Prolink-tagged rat GPR40 fused with EA-tagged beta-arrestin expressed in human U2OS cells assessed as induction of beta-arrestin recruitment measured after 90 mins by beta-galactosidase based PathHunter assay relative to control; assay type: cell-based; conditions: filed as agonist; summary of the method: as §2
Sequence of Free fatty acid receptor 1 (Rattus norvegicus) (Q8K3T4 whole entry, the tested form may be a part): as above

[10] = molecular target: T1, Free fatty acid receptor 1; test: Agonist activity at human recombinant full length GPR40 overexpressed in human HEK293 cells assessed as increase in inositol phosphate accumulation in presence of terbium cryptate-labeled anti IP1/d2-labelled IP1 measured after 120 mins by HTRF assay; assay type: functional, cell-based
Summary of the method: (§3)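 HEK293 hGPR40 cells (20K/well) were cultured overnight, washed, and held in IP1 stimulation buffer. IP-1 was measured by competitive HTRF immunoassay with terbium cryptate anti-IP1 mAb and d2-labelled IP1.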

[11] = molecular target: T1, Free fatty acid receptor 1; test: Agonist activity at human recombinant full length GPR40 overexpressed in human HEK293 cells assessed as increase in inositol phosphate accumulation in presence of terbium cryptate-labeled anti IP1/d2-labelled IP1 measured after 120 mins by HTRF assay relative to AMG837; assay type: functional, cell-based; conditions: filed as agonist; summary of the method: as §3
[12] = Protein binding in plasma (unknown origin) by equilibrium dialysis method; assay type: ADME, cell-free; conditions: human, read-out: PPB
Summary of the method: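 Plasma protein binding measured by equilibrium dialysis.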

[13] = molecular target: T2, Peroxisome proliferator-activated receptor alpha (Homo sapiens) (UniProt Q07869); test: Displacement of [3H]-[…] from PPARalpha (unknown origin) expressed in baculovirus infected Sf9 insect cells upto 30 uM measured after 10 hrs by microbeta scintillation counting analysis; conditions: dose microM <=30, time 10.0 hrs
T2 sequence (whole entry): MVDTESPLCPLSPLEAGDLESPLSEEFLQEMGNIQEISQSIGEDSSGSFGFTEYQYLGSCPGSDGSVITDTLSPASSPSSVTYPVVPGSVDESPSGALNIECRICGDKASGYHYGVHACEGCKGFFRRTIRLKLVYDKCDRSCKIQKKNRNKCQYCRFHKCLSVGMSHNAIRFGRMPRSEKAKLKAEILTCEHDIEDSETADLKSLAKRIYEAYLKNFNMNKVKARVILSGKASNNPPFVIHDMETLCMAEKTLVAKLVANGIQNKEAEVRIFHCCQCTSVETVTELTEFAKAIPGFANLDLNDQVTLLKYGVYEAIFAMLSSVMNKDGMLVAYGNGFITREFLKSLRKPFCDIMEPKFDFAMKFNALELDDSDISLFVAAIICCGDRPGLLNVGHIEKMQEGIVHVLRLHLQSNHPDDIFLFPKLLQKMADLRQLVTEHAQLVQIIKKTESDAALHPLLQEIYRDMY
Summary of the method: (§4)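 Scintillation proximity assay. Sf9 lysates with baculovirus-expressed PPARα (0.3 μg), PPARδ (0.5 μg) or PPARγ (1.25 μg), each with RXRα, were bound via biotinylated DR2 oligo (0.126 nM) to streptavidin yttrium silicate beads. Buffer was HEPES pH 7.8 with KCl, MgCl2, DTT, CHAPS, 14% glycerol and salmon sperm DNA. A 3H reference agonist ligand was used, with 11 compound concentrations, for 10 h. Nonspecific binding was defined with 10000 nM unlabeled reference. Ki was derived from IC50.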

[14] = molecular target: T3, Peroxisome proliferator-activated receptor delta (Homo sapiens) (UniProt Q03181); test: Displacement of [3H]-[…] from PPARdelta (unknown origin) expressed in baculovirus infected Sf9 insect cells upto 30 uM measured after 10 hrs by microbeta scintillation counting analysis; conditions: dose microM <=30, time 10.0 hrs; summary of the method: as §4
T3 sequence (whole entry): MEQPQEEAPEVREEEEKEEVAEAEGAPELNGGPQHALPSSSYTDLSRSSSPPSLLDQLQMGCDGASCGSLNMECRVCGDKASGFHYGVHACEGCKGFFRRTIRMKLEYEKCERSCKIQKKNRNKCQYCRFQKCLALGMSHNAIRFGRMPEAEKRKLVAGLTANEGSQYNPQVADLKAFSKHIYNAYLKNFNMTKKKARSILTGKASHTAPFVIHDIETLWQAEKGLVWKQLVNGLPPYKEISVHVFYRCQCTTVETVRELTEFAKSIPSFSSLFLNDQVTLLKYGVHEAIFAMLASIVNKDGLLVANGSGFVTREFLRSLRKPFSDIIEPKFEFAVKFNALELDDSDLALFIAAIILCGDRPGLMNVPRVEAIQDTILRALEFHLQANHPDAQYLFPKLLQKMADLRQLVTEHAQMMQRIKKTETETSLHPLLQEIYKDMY

[15] = molecular target: T4, Peroxisome proliferator-activated receptor gamma (Homo sapiens) (UniProt P37231); test: Displacement of [3H]-[…] from PPARgamma (unknown origin) expressed in baculovirus infected Sf9 insect cells upto 30 uM measured after 10 hrs by microbeta scintillation counting analysis; conditions: dose microM <=30, time 10.0 hrs; summary of the method: as §4
T4 sequence (whole entry): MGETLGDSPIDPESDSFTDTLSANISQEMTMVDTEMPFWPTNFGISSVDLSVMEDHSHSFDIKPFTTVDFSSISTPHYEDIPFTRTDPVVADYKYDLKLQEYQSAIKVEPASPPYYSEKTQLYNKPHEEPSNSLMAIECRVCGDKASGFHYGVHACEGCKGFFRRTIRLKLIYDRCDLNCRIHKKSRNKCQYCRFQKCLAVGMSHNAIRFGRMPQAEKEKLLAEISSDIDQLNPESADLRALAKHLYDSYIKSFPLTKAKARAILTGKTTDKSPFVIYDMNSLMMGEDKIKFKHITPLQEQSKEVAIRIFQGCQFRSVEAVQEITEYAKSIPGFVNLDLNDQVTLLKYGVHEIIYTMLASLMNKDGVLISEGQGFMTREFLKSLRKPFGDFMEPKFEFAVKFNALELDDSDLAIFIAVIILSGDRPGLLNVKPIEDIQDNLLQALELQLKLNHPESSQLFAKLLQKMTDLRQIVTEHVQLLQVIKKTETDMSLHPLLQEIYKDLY

T1 sequence (O14842 whole entry): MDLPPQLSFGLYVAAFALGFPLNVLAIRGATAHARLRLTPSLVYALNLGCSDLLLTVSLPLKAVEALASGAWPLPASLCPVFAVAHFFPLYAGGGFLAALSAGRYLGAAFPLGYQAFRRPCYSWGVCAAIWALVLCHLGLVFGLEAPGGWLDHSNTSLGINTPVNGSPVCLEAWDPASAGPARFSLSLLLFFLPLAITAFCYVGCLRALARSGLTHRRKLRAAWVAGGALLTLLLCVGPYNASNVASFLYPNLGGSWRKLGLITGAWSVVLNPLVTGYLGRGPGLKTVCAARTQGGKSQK

SMILES	Ki [1] [nM]	EC50 [2] [nM]	Emax [3] [%]	EC50 [4] [nM]	Emax [5] [%]	EC50 [6] [nM]	Emax [7] [%]	EC50 [8] [nM]	Emax [9] [%]	EC50 [10] [nM]	Emax [11] [%]	fraction unbound [12]	Activity [13]	Activity [14]	Activity [15]
CC#C[C@@H](CC(=O)O)c1ccc(OCc2ccc(CN3CCC4(CC3)CN(C(C)C)c3ccccc34)cc2)cc1	4.1	24	46	8.2	133	1.2	143	2.1	139	11	343	< 0.01	inactive	inactive	inactive
CC#C[C@@H](CC(=O)O)c1ccc(OCc2ccc(CN3CCC4(CC3)CN(C)c3ccc(C(F)(F)F)cc34)cc2)cc1	2.7	14	42	2.9	139	0.5	158	0.59	154	4.7	275	< 0.01	inactive	inactive	inactive
CC#C[C@@H](CC(=O)O)c1ccc(OCc2cnc(CN3CCC4(C=Cc5ccccc54)CC3)s2)cc1	120	4.4	62	170	114	3.8	127	11	114	5.2	129	< 0.01	inactive	inactive	inactive
CC#C[C@@H](CC(=O)O)c1ccc(OCc2cc(C)c(CN3CCC4(C=Cc5ccccc54)CC3)s2)cc1	3.5	2.9	65	3.9	127	0.69	122	1.1	121	0.98	132	< 0.01	inactive	inactive	inactive
CC#C[C@@H](CC(=O)O)c1ccc(OCc2ccc(CN3CCC4(CC3)CN(C)c3c(Cl)cccc34)cc2)cc1	3.5	17	42	3.3	147	0.59	141	0.89	138	11	378	< 0.01	inactive	inactive	inactive
CC#C[C@@H](CC(=O)O)c1ccc(OCc2ccc(CN3CCC4(CC3)CN(C)c3ccc(OC)cc34)cc2)cc1	29	130	49	100	129	11	144	18	145	23	311	< 0.01	inactive	inactive	inactive
CC#C[C@@H](CC(=O)O)c1ccc(OCc2nc(C)c(CN3CCC4(C=Cc5ccccc54)CC3)s2)cc1	59	11	62	58	114	3.8	118	17	112	10	112	< 0.01	inactive	inactive	inactive
CC#C[C@@H](CC(=O)O)c1ccc(OCc2ccc(CN3CCC4(C=Cc5ccccc54)CC3)cc2)cc1F	13	18	60	36	118	5.6	120	16	115	14	156	< 0.01	inactive	inactive	inactive
CC#C[C@H](CC(=O)O)c1ccc(OCc2ccc(CN3CCC4(C=Cc5ccccc54)CC3)cc2)cc1F	410	440	61	680	102	120	113	420	112	190	160	< 0.01	inactive	inactive	inactive
O=C(O)CCc1ccc(OCc2ccc(CN3CCC4(C=Cc5ccccc54)CC3)cc2)cc1Cl	200	140	59	740	133	110	116	540	108	86	265	< 0.01	inactive	inactive	inactive
